Hits are enriched below; roughly 7.6% of the tested compounds scored in any of these assays.
DAT uptake mod = modulates human dopamine transporter uptake under cocaine. Q01959. LLC-PK1 hDAT cells, [14C]-dopamine uptake with cocaine IC80; actives deviate in either direction. B-score at 10 µM. actives 1.3% (n = 110,000). AID 449768;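 active means Z score or B-score, a plate-position-corrected score, falls beyond the plate's 99.7% confidence bounds, in either direction; inactive means both scores lie inside the 99.7% bounds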;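 further: scored against the spread of the other compound wells on the same plate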
Jurkat tox 60K = cytotoxicity toward Jurkat cells. Jurkat E6.1 viability, ATP luminescence, 48 h. inhibition, % at 4 µM. AID 463. actives 1.2% (n = 56,000);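 active means inhibition above the mean inhibition of all tested compounds plus 3 SD, cut at about 28% in these data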
D1 mod = allosterically modulates the human D1 dopamine receptor; B-score at 10 µM; HEK293 D1, CRE-luciferase, dopamine EC30 potentiation; actives deviate in either direction; actives 5.9% (n = 58,000); P21728;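 active means luminescence count or its row- and column-corrected plate score outside the 99.7% band of the plate's sample wells, on either side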
Target sequence (P21728 whole entry, looked up): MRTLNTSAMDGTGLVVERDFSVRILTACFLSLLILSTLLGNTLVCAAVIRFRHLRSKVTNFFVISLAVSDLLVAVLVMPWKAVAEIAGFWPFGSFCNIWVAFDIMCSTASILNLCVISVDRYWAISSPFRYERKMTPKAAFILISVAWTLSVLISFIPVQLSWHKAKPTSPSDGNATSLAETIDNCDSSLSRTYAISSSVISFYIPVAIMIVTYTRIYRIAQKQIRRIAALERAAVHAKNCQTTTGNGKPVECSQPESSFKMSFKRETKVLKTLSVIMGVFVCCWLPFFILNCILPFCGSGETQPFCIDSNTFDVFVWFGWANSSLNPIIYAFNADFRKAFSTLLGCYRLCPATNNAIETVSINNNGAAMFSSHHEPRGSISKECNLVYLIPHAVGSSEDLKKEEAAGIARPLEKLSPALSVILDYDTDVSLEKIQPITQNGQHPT
M1 antagonist = antagonists of rat M1 muscarinic receptor; CHO-M1 cells, Fluo-4 calcium, ACh EC80 antagonist mode; active compounds read low; B-score at 10 µM; actives 3.4% (n = 64,000);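 active means calcium fluorescence response, raw or row-and-column corrected B-score, differing from the plate sample mean either way at a set confidence level, mostly lower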
HEK293 NFkB inh = inhibitors of the PMA/ionomycin-induced NF-kB reporter in HEK293 cells; inhibition, % at 3 µM; actives 0.21% (n = 62,000); HEK-293 NF-kB luciferase reporter, luminescence;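 active means inhibition above the mean of all tested compounds plus 3 SD, cut at about 40% in these data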;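 further: 0% = stimulated DMSO wells and 100% = 10 µM reference inhibitor 5653914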
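Reagent: PMA plus ionomycin mix as NF-kB-activating stimulus. Assay system: NF-kB luciferase reporter HEK-293 cells. Technique: luminescence from luciferase substrate reagent. Incubation: 1 h compound pre-incubation, 16 h PMA/ionomycin at 37 °C. Benchmarks: DMSO only as uninhibited control, 10 µM reference inhibitor as full inhibition. Repeats: tested once.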
M1 ag = M1 muscarinic receptor agonism. CHO-M1 cells, Fluo-4 calcium fluorescence, agonist mode; active compounds read high. B-score at 10 µM. actives 3% (n = 64,000);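 active means fluorescence rise, raw or as B-score row- and column-corrected plate score, outside the 99.7% band of its plate's samples, either direction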
M1 ag confirm = confirmation of rat M1 muscarinic receptor agonists. fluorescence change (max-min) at 10 µM. AID 1488. CHO-M1 cells, Fluo-4 calcium fluorescence, agonist mode; actives lie on both sides. actives 19% (n = 1,700). shares compounds with M1 ag;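 active means fluorescence change differs from the solvent-only DMSO control mean at a set confidence level in both duplicate runs; inconclusive means differs from solvent-only control mean in just one of two runs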;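 further: an EC20 dose of acetylcholine follows compound addition during the same imaging run; raw fluorescence intensity difference in instrument units with no normalization to controls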
M4 ag counter = rat M4 muscarinic agonism, M1 counter-screen; shares compounds with M1 ag; CHO M4/Gqi5 cells, Fluo-4 calcium fluorescence, agonist mode; actives lie on both sides; fluorescence change (max-min) at 10 µM; actives 9% (n = 1,700); AID 1741;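 active means fluorescence change differing from the plate's solvent-only control wells at 99.7% confidence in both duplicates, whether higher or lower; inconclusive means differs from solvent controls in only one of two duplicates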
The depositor's hits bear a star; ? = inconclusive; . = not tested or not shown.

SMILES	DAT uptake mod	Jurkat tox 60K	D1 mod	M1 antagonist	HEK293 NFkB inh	M1 ag	M1 ag confirm	M4 ag counter
Cc1cccc(N2CCN(C(=O)c3ccc(CS(=O)(=O)c4ccccc4C)o3)CC2C)c1 (stereo not drawn)	0.62	94.1*	-0.119	-2.16*	41.9*	9.2*	?	-29.7
CCn1c(COc2cccc(OC)c2)nnc1SCC(=O)Nc1cccc(OC)c1	1.26	0.1	-0.485	-0.912	8.5	3.03*	-21.5	-32.6
CCn1c(SCC(=O)Nc2nc3ccccc3s2)nc2c(c1=O)SC(C)C2 (stereo not drawn)	0.325	11.2	-0.697	-1.13	21.5	2.3*	?	-69.9
O=C(c1ccccc1C(=O)N1CCN(c2ccccc2)CC1)N1CCN(c2ccccc2)CC1	1.49	3.9	-2.1	0.256	12.9	3.74*	5.41	-40.9
CCN(CC)C(=O)c1sc2nc(-c3cccs3)cc(-c3ccc(Cl)cc3)c2c1N	1.2	.	.	.	.	.	.	.
COc1ccccc1S(=O)(=O)Cc1ccc(C(=O)N2CCN(c3cccc(Cl)c3)CC2)o1	0.994	80.8*	0.385	-0.994	17.0	9.48*	-26.3*	-50.7
Cc1occc1C(=O)NCc1ccccn1	-0.985	-1.1	-0.309	0.192	-5.8	2.22*	-2.78	-35.7
CCCCCc1c(C)c(C#N)c2nc3ccccc3n2c1-n1ccnc1C	-0.215	.	.	.	.	.	.	.
O=C(COC(=O)CCc1c[nH]c(=O)[nH]1)Nc1cccc(Cl)c1	0.309	-1.5	0.163	-0.0299	13.1	5.18*	10.2	-12.1
CC(C)CCn1c(SCC(=O)OCn2nnc3ccccc3c2=O)nc2ccccc2c1=O	0.147	-6.3	0.788	-0.0438	20.2	3.67*	-10.7	-38.7
O=C(NC1CC1)C1=C[C@@H](c2coc3ccccc3c2=O)C[C@@H](OCCCCO)O1	-1.71	.	.	.	.	.	.	.
CN1CCN(c2nc(-c3cccs3)cc(C(F)(F)F)n2)CC1	0.0339	.	.	-18*	1.0	3.1*	?	?
O=C(NCC(c1cccnc1)N1CCN(c2ccc(F)cc2)CC1)c1cccc(Cl)c1 (stereo not drawn)	1.52	5.3	-1.97	-1.25	10.7	5.84*	?	-50.9
COc1cccc(C(=O)OCn2nnc3ccccc3c2=O)c1	-0.513	.	0.0157	-0.135	7.0	2.21*	-25.5	-21.4
CCOC(=O)c1sc2ccc(S(=O)(=O)N3CCCCC3)cc2c1N	-0.0403	.	1.45	-0.627	6.6	-0.00847	.	.
CCCCOc1ccccc1NC(=O)c1ccco1	-0.939	-6.6	1.28	-0.105	10.8	-1.01	.	.
Cc1ccc(C(=O)NNC(=O)CSc2nnc(-c3ccncc3)n2-c2ccc(C)cc2)cc1	1.04	.	.	.	.	.	.	.
CCCCOc1[nH]c2nc(-c3ccco3)n(Cc3ccco3)c(=N)c2c1C#N	1.48	4.6	1.1	-0.0323	-3.7	14.8*	18.3	6.15
O=C(NC1CCCCCC1)C1CCN(c2nc3ccccc3o2)CC1	.	15.1	-0.997	-2.76	21.2	-0.207	.	.
Cc1cc(C)n2nc(C(=O)Nc3ccc4c(c3)OCO4)nc2n1	-0.178	3.8	-0.00874	0.259	13.3	4.45*	?	-51.9
N#Cc1nc(COc2ccc(F)cc2)oc1N1CCC(Cc2ccccc2)CC1	.	1.5	-0.46	-0.458	3.3	9.25*	15.5	-48.5
O=C1NC[C@H](Cc2ccc(O)cc2)N(CC2CCCCC2)C1=O	0.019	.	.	.	.	.	.	.
CC(C)(C)c1ccc(C(=O)Nc2ccccc2NC(=O)c2ccco2)cc1	0.988	.	.	.	.	.	.	.
O=C(COC(=O)c1ccncc1)Nc1cccc(Cl)c1	-0.0594	.	.	.	.	.	.	.
CCCn1nc(CC(=O)O)c2ccccc2c1=O	-0.288	0.0	-0.0162	-0.368	20.4	0.0279	.	.
Cc1cn(-c2ccc(Br)cc2)[nH]c1=O	-0.228	-5.4	0.0519	0.754	-7.2	2.13*	-18.3	?
O=C1CCCC2=C1C(c1ccccc1)CC(=O)N2c1ccccc1 (stereo not drawn)	0.00247	-1.0	0.208	-0.0254	13.3	0.564	.	.
CCOCCn1c(SCc2cccc(C)c2)nc2c1c(=O)[nH]c(=O)n2C	0.538	2.1	0.682	0.00458	12.3	-0.02	.	.

Screening results: PubChem BioAssay, several laboratories
